Measurements as given in ChEMBL document CHEMBL1122179, “1-(alkylamino)isochromans: hypotensives with peripheral and central activities” (J Med Chem, 1982).
Activity calls are given as the source filed them. The calls are words filed in the database; no cut-off is given here.

Experiments:
Rattus norvegicus [1] = experiment: Delta BP refers to oral hypotensive activity of compound which is evaluated at 4 hr and 24 hr in restrained, normotensive conscious rats at a dose of 50 mg/kg; assay type: functional, organism-based; set-up: dose 50 mg/kg
How it was run: (§1)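 Female Sprague-Dawley rats, normotensive, restrained in a towel. Blood pressure was read directly via chronic indwelling aortic cannulas exteriorized at the nape, before and 4 and 24 h after an oral dose suspended in carboxymethylcellulose (10 mL/kg). Values from two animals were averaged at each time; a mean change of at least 5 mmHg was taken as significant (p < 0.05).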

Rattus norvegicus [2] = experiment: Delta BP refers to oral hypotensive activity of compound which is evaluated at 4 hr and 24 hr in restrained, normotensive conscious rats at a dose of 50 mg/kg; -2/2; assay type: functional; how it was run: as §1
Rattus norvegicus [3] = experiment: Delta BP refers to oral hypotensive activity of compound which is evaluated at 4 hr and 24 hr in restrained, normotensive conscious rats at a dose of 50 mg/kg; -10/-3; assay type: functional; how it was run: as §1
Rattus norvegicus [4] = experiment: Delta BP refers to oral hypotensive activity of compound which is evaluated at 4 hr and 24 hr in restrained, normotensive conscious rats at a dose of 50 mg/kg; -16/-26; assay type: functional; how it was run: as §1
Rattus norvegicus [5] = experiment: Delta BP refers to oral hypotensive activity of compound which is evaluated at 4 hr and 24 hr in restrained, normotensive conscious rats at a dose of 50 mg/kg; -19/-21; assay type: functional; how it was run: as §1
Rattus norvegicus [6] = experiment: Delta BP refers to oral hypotensive activity of compound which is evaluated at 4 hr and 24 hr in restrained, normotensive conscious rats at a dose of 50 mg/kg; -15/-3; assay type: functional; how it was run: as §1
Rattus norvegicus [7] = experiment: Delta BP refers to oral hypotensive activity of compound which is evaluated at 4 hr and 24 hr in restrained, normotensive conscious rats at a dose of 50 mg/kg; -13/-19; assay type: functional; how it was run: as §1
Rattus norvegicus [8] = experiment: Delta BP refers to oral hypotensive activity of compound which is evaluated at 4 hr and 24 hr in restrained, normotensive conscious rats at a dose of 50 mg/kg; -13/-2; assay type: functional; how it was run: as §1
Rattus norvegicus [9] = experiment: Delta BP refers to oral hypotensive activity of compound which is evaluated at 4 hr and 24 hr in restrained, normotensive conscious rats at a dose of 50 mg/kg; -22/-25; assay type: functional; how it was run: as §1
Rattus norvegicus [10] = experiment: Delta BP refers to oral hypotensive activity of compound which is evaluated at 4 hr and 24 hr in restrained, normotensive conscious rats at a dose of 50 mg/kg; -16/3; assay type: functional; details: dose 15 mg/kg, in the assay text read “dose of 15 mg/kg” for “dose of 50 mg/kg”; how it was run: as §1
Rattus norvegicus [11] = experiment: Delta BP refers to oral hypotensive activity of compound which is evaluated at 4 hr and 24 hr in restrained, normotensive conscious rats at a dose of 50 mg/kg; -4/-10; assay type: functional; how it was run: as §1
Rattus norvegicus [12] = experiment: Delta BP refers to oral hypotensive activity of compound which is evaluated at 4 hr and 24 hr in restrained, normotensive conscious rats at a dose of 50 mg/kg; -16/-14; assay type: functional; how it was run: as §1
Rattus norvegicus [13] = experiment: Delta BP refers to oral hypotensive activity of compound which is evaluated at 4 hr and 24 hr in restrained, normotensive conscious rats at a dose of 50 mg/kg; -4/-2; assay type: functional; how it was run: as §1
Rattus norvegicus [14] = experiment: Delta BP refers to oral hypotensive activity of compound which is evaluated at 4 hr and 24 hr in restrained, normotensive conscious rats at a dose of 50 mg/kg; -26/-21; assay type: functional; how it was run: as §1
Rattus norvegicus [15] = experiment: Delta BP refers to oral hypotensive activity of compound which is evaluated at 4 hr and 24 hr in restrained, normotensive conscious rats at a dose of 15 mg/kg; -24/-5; assay type: functional; how it was run: as §1
Rattus norvegicus [16] = experiment: Delta BP refers to oral hypotensive activity of compound which is evaluated at 4 hr and 24 hr in restrained, normotensive conscious rats at a dose of 50 mg/kg; -18/-28; assay type: functional; how it was run: as §1
Rattus norvegicus [17] = experiment: Delta BP refers to oral hypotensive activity of compound which is evaluated at 4 hr and 24 hr in restrained, normotensive conscious rats at a dose of 15 mg/kg; -8/-10; assay type: functional; how it was run: as §1

In the case of COc1cc2c(cc1OC)C(CCCN1CCN(c3cccc(C(F)(F)F)c3)CC1)(c1ccc(F)cc1)OCC2 (stereo not given), the Delta blood pressure (Rattus norvegicus [1]) is reported as “inactive”.
For COc1cc2c(cc1OC)C(CCN1CCN(c3cccc(C(F)(F)F)c3)CC1)OCC2 (stereo not given), the Delta blood pressure (Rattus norvegicus [2]) was -2 mmHg.
Work on COc1cc2c(cc1OC)C(C)(CCCN1CCN(c3ccc(F)cc3)CC1)OCC2 (stereo not given) yielded a Delta blood pressure (Rattus norvegicus [3]) of -10 mmHg.
For COc1cc2c(cc1OC)C(C)(CCN1CCN(c3ccc(F)cc3)CC1)OCC2 (stereo not given), the Delta blood pressure (Rattus norvegicus [4]) was -16 mmHg.
In the case of COc1cc2c(cc1OC)C(CCN1CCN(c3ccccc3)CC1)OC(C)(C)C2 (stereo not given), the Delta blood pressure (Rattus norvegicus [1]) is reported as “inactive”.
COc1cc2c(cc1OC)C(CCCN1CCN(c3ccccc3C)CC1)(c1ccc(F)cc1)OCC2 (stereo not given) was tested, and the Delta blood pressure (Rattus norvegicus [1]) was “inactive”.
With COc1cc2c(cc1OC)C(C)(CCCN1CCN(c3ccccc3OC)CC1)OCC2 (stereo not given) the Delta blood pressure (Rattus norvegicus [1]) was “inactive”.
For COc1cc2c(cc1OC)C(CCN1CCN(c3ccc(Cl)cc3)CC1)OCC2 (stereo not given), the Delta blood pressure (Rattus norvegicus [5]) was -19 mmHg.
For COc1cc2c(cc1OC)C(C)(CCN1CCN(c3ccccc3C)CC1)OCC2 (stereo not given), the Delta blood pressure (Rattus norvegicus [1]) was “inactive”.
Work on COc1cc2c(cc1OC)C(CN1CCN(c3ccccc3OC)CC1)OCC2 (stereo not given) yielded a Delta blood pressure (Rattus norvegicus [6]) of -15 mmHg.
COc1cc2c(cc1OC)C(CN1CCN(c3ccc(Cl)cc3)CC1)OCC2 (stereo not given) showed a Delta blood pressure (Rattus norvegicus [7]) of -13 mmHg.
In the case of COc1cc2c(cc1OC)C(C)(C)COC2CCN1CCN(c2ccc(F)cc2)CC1 (stereo not given), the Delta blood pressure (Rattus norvegicus [1]) is reported as “inactive”.
For COc1cc2c(cc1OC)C(C)(CCCN1CCN(c3cccc(Cl)c3)CC1)OCC2 (stereo not given), the Delta blood pressure (Rattus norvegicus [1]) was “inactive”.
COc1cc2c(cc1OC)C(C)(C)COC2CCN1CCN(c2ccc(Cl)cc2)CC1 (stereo not given) was tested, and the Delta blood pressure (Rattus norvegicus [8]) was -13 mmHg.
With COc1cc2c(cc1OC)C(CCCN1CCN(c3ccc(F)cc3)CC1)(c1ccc(F)cc1)OCC2 (stereo not given) the Delta blood pressure (Rattus norvegicus [9]) was -22 mmHg and the Delta blood pressure (Rattus norvegicus [10]) was -16 mmHg.
In the case of COc1cc2c(cc1OC)C(C)(C)COC2CCN1CCN(c2ccccc2OC)CC1 (stereo not given), the Delta blood pressure (Rattus norvegicus [1]) is reported as “inactive”.
COc1cc2c(cc1OC)C(CCN1CCN(c3ccccn3)CC1)OC(C)(C)C2 (stereo not given) was tested, and the Delta blood pressure (Rattus norvegicus [1]) was “inactive”.
For COc1cc2c(cc1OC)C(CCN1CCN(c3ccc(Cl)cc3)CC1)OC(C)(C)C2 (stereo not given), the Delta blood pressure (Rattus norvegicus [1]) was “inactive”.
In the case of COc1cc2c(cc1OC)C(CCN1CCN(c3ccccc3OC)CC1)OCC2 (stereo not given), the Delta blood pressure (Rattus norvegicus [1]) is reported as “inactive”.
COc1cc2c(cc1OC)C(C)(C)COC2CCN1CCN(c2cccc(Cl)c2)CC1 (stereo not given) showed a Delta blood pressure (Rattus norvegicus [11]) of -4 mmHg.
COc1cc2c(cc1OC)C(CN1CCN(c3ccccn3)CC1)OCC2 (stereo not given) was tested, and the Delta blood pressure (Rattus norvegicus [1]) was “inactive”.
Work on COc1cc2c(cc1OC)C(C)(C)COC2CCN1CCN(c2ccccc2)CC1 (stereo not given) yielded a Delta blood pressure (Rattus norvegicus [12]) of -16 mmHg.
For COc1cc2c(cc1OC)C(C)(CCCN1CCN(c3ccccc3)CC1)OCC2 (stereo not given), the Delta blood pressure (Rattus norvegicus [13]) was -4 mmHg.
COc1cc2c(cc1OC)C(C)(CCCN1CCN(c3ccccc3C)CC1)OCC2 (stereo not given) was tested, and the Delta blood pressure (Rattus norvegicus [14]) was -26 mmHg and the Delta blood pressure (Rattus norvegicus [15]) was -24 mmHg.
COc1cc2c(cc1OC)C(C)(C)COC2CCN1CCN(c2ccccc2C)CC1 (stereo not given) gave a Delta blood pressure (Rattus norvegicus [16]) of -18 mmHg and a Delta blood pressure (Rattus norvegicus [17]) of -8 mmHg.
In the case of COc1cc2c(cc1OC)C(C)(CCCN1CCN(c3cccc(C(F)(F)F)c3)CC1)OCC2 (stereo not given), the Delta blood pressure (Rattus norvegicus [1]) is reported as “inactive”.
For COc1cc2c(cc1OC)C(C)(CCN1CCN(c3cccc(C(F)(F)F)c3)CC1)OCC2 (stereo not given), the Delta blood pressure (Rattus norvegicus [1]) was “inactive”.
